# Measurements from ChEMBL document CHEMBL3792306, “Antichagasic and trichomonacidal activity of 1-substituted 2-benzyl-5-nitroindazolin-3-ones and 3-alkoxy-2-benzyl-5-nitro-2H-indazoles” (Eur J Med Chem, 2016).
# Tests used:
# Trypanosoma cruzi [1] = assay: Antichagasic activity against Trypanosoma cruzi CL-B5 epimastigotes […] assessed as growth inhibition after 72 hrs by beta galactosidase reporter gene assay; type: functional, organism-based
# In short: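 Then CPRG (200 µM final, pH 7.4) in Triton X-100 added for 3 h at 37 °C, A595 read. Triplicates, three independent runs; IC50 from dose–response of %growth inhibition, mean ± SD.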
# [2] = Selectivity index, ratio of LC50 for mouse L929 cells to IC50 for Trypanosoma cruzi CL-B5 lacZ amastigotes in mouse L929 cells; type: toxicity, cell-based; conditions: read-out: Ratio LC50/IC50
# In short: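 SI = LC50 (L929, 48 h resazurin) / amastigote IC50. Amastigotes: L929 cells (10,000/well, MEM) infected overnight at 33 °C with CL-B5 lacZ tissue-culture trypomastigotes (1:6 cell:parasite), washed, then exposed to compounds for 7 days. CPRG (400 µM final, 3% Triton X-100, pH 7.4) added for 3 h at 37 °C, A595 read. Triplicates; IC50 from %AGI curves. Assayed only when epimastigote SI warranted.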
# Trypanosoma cruzi [3] = assay: Antichagasic activity against Trypanosoma cruzi CL-B5 intracellular amastigotes in mouse L929 cells assessed as growth inhibition after 7 days by beta galactosidase reporter gene assay; type: functional, organism-based; conditions: CL-B5, L929, 168 h
# In short: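 L929 fibroblasts (10,000/well, MEM) infected overnight at 33 °C, 5% CO₂ with CL-B5 lacZ tissue-culture trypomastigotes (1:6 cell:parasite). Washed, then 7 days with compound in fresh MEM. CPRG (400 µM final, pH 7.4) in 3% Triton X-100 for 3 h at 37 °C, A595. Triplicates; IC50 from %amastigote growth inhibition curves, mean ± SD.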
# [4] = Cytotoxicity against mouse L929 cells after 48 hrs by resazurin assay; type: cell-based; conditions: read-out: LC50
# In short: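 L929 fibroblasts, 15×10^3 cells/well in MEM, attached 3 h. Exposed to compounds for 48 h at 37 °C, 5% CO2. Resazurin (2 mM solution in PBS) added for 3 h; fluorescence read at 535/590 nm to give % cytotoxicity. Triplicate wells, three independent runs. LC50 taken from concentration vs %C curves, mean ± SD.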
# [5] = Selectivity index, ratio of LC50 for mouse L929 cells to IC50 for Trypanosoma cruzi CL-B5 lacZ epimastigotes […]; type: toxicity, cell-based; conditions: read-out: Ratio LC50/IC50
# In short: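 SI = LC50 (L929, 48 h resazurin) / epimastigote IC50. […] CPRG (200 µM final, 0.9% Triton X-100, pH 7.4) added for 3 h at 37 °C, A595 read. Triplicates, n = 3; IC50 from %EGI curves.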
# Trichomonas vaginalis [6] = assay: Trichomonacidal activity against metronidazole-sensitive Trichomonas vaginalis JH31A#4 trophozoites after 24 hrs by resazurin dye based fluorescence assay; type: functional, organism-based; conditions: JH31A#4, 24 h
# In short: (§1)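 Trophozoites in TYM with 10% FBS, 37 °C, 5% CO₂, seeded at 10⁵/mL in glass tubes. After 5 h, compounds added at 9.37–300 µM final (DMSO <0.2%). Viability read by resazurin fluorimetry after 24 h at 37 °C. Metronidazole 25 µM as reference. At least two runs in triplicate; IC50 with 95% limits by probit.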
# [7] = Cytotoxicity against african green monkey Vero cells assessed as inhibition of cell growth after 24 hrs by resazurin dye based fluorescence assay; conditions: chlorocebus sabaeus
# In short: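 Vero CCL-81 cells (50,000/well, RPMI with 10% FBS) attached 6 h at 37 °C, then 24 h with compound. Resazurin added for 3 h, fluorescence at ex 535/em 590 nm. Triplicates in two independent assays; CC50 and 95% confidence limits by probit analysis.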
# Trichomonas vaginalis [8] = assay: Trichomonacidal activity against metronidazole-resistant Trichomonas vaginalis IR78 trophozoites after 24 hrs by resazurin dye based fluorescence assay; type: functional, organism-based; conditions: IR78, 24 h; in short: as §1
# [9] = Selectivity index, ratio of CC50 for african green monkey Vero cells to IC50 for metronidazole-resistant Trichomonas vaginalis IR78 trophozoites; type: functional
# In short: (§2)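 Selectivity index = Vero CC50 (24 h resazurin, probit) divided by trophozoite IC50 (24 h resazurin, probit) for the named T. vaginalis isolate.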
# [10] = Cytotoxicity against african green monkey Vero cells assessed as inhibition of cell growth at 300 uM after 24 hrs by resazurin dye based fluorescence assay; conditions: chlorocebus sabaeus, read-out: Activity
# [11] = Selectivity index, ratio of CC50 for african green monkey Vero cells to IC50 for metronidazole-sensitive Trichomonas vaginalis JH31A#4 trophozoites; type: functional; in short: as §2
SMILES,IC50 (Trypanosoma cruzi [1]) [µM],selectivity ratio [2],IC50 (Trypanosoma cruzi [3]) [µM],CC50 at 48 h [4] [µM],selectivity ratio [5],IC50 (Trichomonas vaginalis [6]) [µM],CC50 at 24 h [7] [µM],IC50 (Trichomonas vaginalis [8]) [µM],Ratio CC50/IC50 [9],"inhibition at 24 h, 300 µM [10] [%]",Ratio CC50/IC50 [11]
CCOCCCn1c2ccc([N+](=O)[O-])cc2c(=O)n1Cc1ccccc1,6.57,51.5,3.31,170,25.9,362,,,,,
C=Cn1c2ccc([N+](=O)[O-])cc2c(=O)n1Cc1ccccc1,2.75,341,0.47,160,58.4,258,,,,,
O=c1c2cc([N+](=O)[O-])ccc2n(CCBr)n1Cc1ccccc1,2.13,> 225,1.14,> 256,> 120,348,,,,,
CC(=O)n1c2ccc([N+](=O)[O-])cc2c(=O)n1Cc1ccccc1,> 256,,,> 256,,213,,,,,
COCCn1c2ccc([N+](=O)[O-])cc2c(=O)n1Cc1ccccc1,6.56,> 112,2.29,> 256,> 39,285,,,,,
CC(=O)OCCn1c2ccc([N+](=O)[O-])cc2c(=O)n1Cc1ccccc1,5.43,> 1024,0.25,> 256,> 47.1,266,,,,,
O=[N+]([O-])c1ccc2nn(Cc3ccccc3)c(OCCCBr)c2c1,39,,,59,1.51,18.6,539,39.1,13.8,< 20,29
N#CCn1c2ccc([N+](=O)[O-])cc2c(=O)n1Cc1ccccc1,11.7,> 73.1,3.5,> 256,> 21.9,,,,,,
CNC(=O)CCCn1c2ccc([N+](=O)[O-])cc2c(=O)n1Cc1ccccc1,13.3,> 171,1.5,> 256,> 19.3,182,,,,,
COC(=O)C1Nc2ccc([N+](=O)[O-])cc2C(=O)N1Cc1ccccc1 (configuration not stated),216,,,> 256,> 1.18,,,,,,
O=[N+]([O-])c1ccc2nn(Cc3ccccc3)c(OCCOc3c4cc([N+](=O)[O-])ccc4nn3Cc3ccccc3)c2c1,> 256,,,> 256,,,,,,,
O=C(O)CCCn1c2ccc([N+](=O)[O-])cc2c(=O)n1Cc1ccccc1,> 256,,,> 256,,,,,,,
O=C(O)CCn1c2ccc([N+](=O)[O-])cc2c(=O)n1Cc1ccccc1,> 256,,,> 256,,,,,,,
Cc1ncc([N+](=O)[O-])n1CCO [METRONIDAZOLE],,,,,,1.43,> 600,5.78,>100,,>100
COC(=O)CCOc1c2cc([N+](=O)[O-])ccc2nn1Cc1ccccc1,> 256,,,> 256,,43,> 300,,,< 20,>7
O=c1c2cc([N+](=O)[O-])ccc2n(CCOc2c3cc([N+](=O)[O-])ccc3nn2Cc2ccccc2)n1Cc1ccccc1,> 256,,,> 256,,,,,,,
O=c1c2cc([N+](=O)[O-])ccc2n(CCCBr)n1Cc1ccccc1,2.9,,,25.2,8.69,80.2,,,,,
CCOC(=O)n1c2ccc([N+](=O)[O-])cc2c(=O)n1Cc1ccccc1,49,,,122,2.49,419,,,,,
O=C(OCc1ccccc1)n1c2ccc([N+](=O)[O-])cc2c(=O)n1Cc1ccccc1,43.6,,,86.1,1.97,589,,,,,

SMILES,IC50 (Trypanosoma cruzi [1]) [µM],selectivity ratio [2],IC50 (Trypanosoma cruzi [3]) [µM],CC50 at 48 h [4] [µM],selectivity ratio [5],IC50 (Trichomonas vaginalis [6]) [µM],CC50 at 24 h [7] [µM],IC50 (Trichomonas vaginalis [8]) [µM],Ratio CC50/IC50 [9],"inhibition at 24 h, 300 µM [10] [%]",Ratio CC50/IC50 [11]
O=C(c1ccccc1)n1c2ccc([N+](=O)[O-])cc2c(=O)n1Cc1ccccc1,> 256,,,146,< 0.57,197,,,,,
Cc1ccc(S(=O)(=O)n2c3ccc([N+](=O)[O-])cc3c(=O)n2Cc2ccccc2)cc1,28.8,,,> 256,> 8.9,151,,,,,
CCOC(=O)CCCOc1c2cc([N+](=O)[O-])ccc2nn1Cc1ccccc1,25.1,> 10.1,25.4,> 256,> 10.2,20.6,,,,,
O=c1c2cc([N+](=O)[O-])ccc2n(CCCO)n1Cc1ccccc1,1.68,> 1024,0.25,> 256,> 152,128,,,,,
COCCOc1c2cc([N+](=O)[O-])ccc2nn1Cc1ccccc1,> 256,,,> 256,,107,,,,,
O=[N+]([O-])c1ccc2nn(Cc3ccccc3)c(OCCO)c2c1,> 256,,,> 256,,9.82,> 300,49.8,>6,14.7,>30.5
NC(=O)CN1c2ccc([N+](=O)[O-])cc2C(=O)N(Cc2ccccc2)C1C(N)=O (configuration not stated),> 256,,,> 256,,,,,,,
C#CCn1c2ccc([N+](=O)[O-])cc2c(=O)n1Cc1ccccc1,10.8,64.7,3.02,195,18.1,261,,,,,
CCOC(=O)CCCn1c2ccc([N+](=O)[O-])cc2c(=O)n1Cc1ccccc1,11.1,,,78.1,7.01,192,,,,,
CN(C)C(=O)CCCn1c2ccc([N+](=O)[O-])cc2c(=O)n1Cc1ccccc1,3.86,> 474,0.54,> 256,> 66.3,48.9,> 300,,,< 20,>6.1
NC(=O)C1Nc2ccc([N+](=O)[O-])cc2C(=O)N1Cc1ccccc1 (configuration not stated),> 256,,,> 256,,,,,,,
O=[N+]([O-])c1ccc2nn(Cc3ccccc3)c(OCCBr)c2c1,> 256,,,> 256,,64.8,,,,,
COC(=O)Cn1c2ccc([N+](=O)[O-])cc2c(=O)n1Cc1ccccc1,26.2,,,129,4.92,535,,,,,
COc1c2cc([N+](=O)[O-])ccc2nn1C,,,,,,18.5,,,,,
C=CCn1c2ccc([N+](=O)[O-])cc2c(=O)n1Cc1ccccc1,4.19,122,1.58,192,45.9,359,,,,,
COC(=O)CN1c2ccc([N+](=O)[O-])cc2C(=O)N(Cc2ccccc2)C1C(=O)OC (configuration not stated),> 256,,,205,< 0.8,58.2,,,,,
COC(=O)CCn1c2ccc([N+](=O)[O-])cc2c(=O)n1Cc1ccccc1,9.19,> 87.4,2.93,> 256,> 27.9,376,,,,,
COC(=O)COc1c2cc([N+](=O)[O-])ccc2nn1Cc1ccccc1,145,,,> 256,> 1.77,,,,,,
NC(=O)CCCn1c2ccc([N+](=O)[O-])cc2c(=O)n1Cc1ccccc1,31,,,> 256,> 8.26,104,,,,,
